# Results from publication PMC4819696 (Febs Letters, 2016).
# Entries after “also recorded” stand apart in the source; their conditions may differ. *: point of attachment. Biotin = O=C1N[C@H]2[C@H](CS[C@H]2CCCCC(=O)*)N1
# Columns and labels:
# [1] = system: syntenin PDZ1‐2; assay: Clonal phage ELISA against PDZ1‐2; format: binding; details: clonal ELISA against the baits PDZ1, PDZ2 or PDZ1‐2
# Procedure, shortened: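 Syntenin PDZ1‑2 (107–275), PDZ1 (107–199) and PDZ2 (198–275) were expressed in E. coli ER2566 and purified by nickel affinity. Clones came from five rounds of selection of M13 gene‑8 libraries (random C‑terminal heptamers or internal dodecamers) on immobilized PDZ1‑2, with PBS/0.05% Tween 20 washes. Clones binding PDZ1‑2 but not control GST were sequenced, then each was tested by phage ELISA against immobilized PDZ1‑2, PDZ1 and PDZ2.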
# [2] = target: T1, full‐length syntenin (Homo sapiens, UniProt O00560); assay: Surface plasmon resonance; format: binding; details: used as reference channel; 10 mM HEPES, 150 mM NaCl, 0.005% Tween20, pH 7.4
# T1 sequence (O00560 1-298): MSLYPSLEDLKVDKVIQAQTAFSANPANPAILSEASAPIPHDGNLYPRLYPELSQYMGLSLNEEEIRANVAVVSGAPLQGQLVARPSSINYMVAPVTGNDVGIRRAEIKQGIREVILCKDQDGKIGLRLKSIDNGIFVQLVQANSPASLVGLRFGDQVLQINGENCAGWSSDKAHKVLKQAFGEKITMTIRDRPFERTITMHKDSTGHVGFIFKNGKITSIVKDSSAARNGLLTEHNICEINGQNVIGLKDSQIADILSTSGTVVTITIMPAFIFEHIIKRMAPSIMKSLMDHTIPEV
# [3] = system: syntenin; assay: Co-immunoprecipitation of endogenous nectin-1 and syntenin in MCF‐7 cells; format: cell-based; details: IP with nectin‐1 specific antibody, immunoblot with anti‐syntenin antibody
# [4] = target: T2, full-length syntenin (SPR analyte) (UniProt O00560 1-298); assay: SPR
# T2 sequence (looked up): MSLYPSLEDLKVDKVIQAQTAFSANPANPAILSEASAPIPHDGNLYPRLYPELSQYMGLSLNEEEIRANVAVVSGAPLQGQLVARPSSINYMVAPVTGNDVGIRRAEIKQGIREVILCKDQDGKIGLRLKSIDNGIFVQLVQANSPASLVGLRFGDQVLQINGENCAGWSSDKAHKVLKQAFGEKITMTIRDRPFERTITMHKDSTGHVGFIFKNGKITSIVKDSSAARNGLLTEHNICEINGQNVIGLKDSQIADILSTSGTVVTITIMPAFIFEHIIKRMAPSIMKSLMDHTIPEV
# [5] = system: nectin‐1; format: cell-based; details: freshly plated MCF‐7 cells, fibronectin-coated coverslips, 5 h
# [6] = system: C‐terminus of nectin‐1; format: binding; details: bait C‐terminus of nectin‐1
# Procedure, shortened: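 Bait was transformed into MaV203 yeast, followed by 100 μg human fetal brain cDNA library in pEXP‑AD502. About 5 × 10^5 transformants were plated on medium lacking Trp/Leu/His with 20 mM 3‑amino‑1,2,4‑triazole, 30 °C, 5 days. Positives were checked on uracil and β‑galactosidase reporters, PCR‑amplified and retested in fresh bait yeast. Multi‑product colonies were discarded. Inserts were sequenced and in‑frame GAL4AD clones kept.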
molecule,measurement,setting,value
SHWTIDI,binding in clonal phage ELISA (in words),[1],both PDZ domains are necessary for binding to this peptide
Biot‐RMRKKDEGSYDLGERKPSSAAYQKAPTKEFpYA‐COOH,binding to syntenin by SPR (in words),[2],nonbinding
YYWAATGENVYS,binding in clonal phage ELISA (in words),[1],loss of binding in phage ELISAs
"nectin‐1: cell adhesion protein PVRL1, also called nectin-1 (protein) QVVQVNDSMYGFIGTDVVLHCSFANPLPSVKITQVTWQKSTNGSKQNVAIYNPSMGVSVLAPYRERVEFLRPSFTDGTIRLSRLELEDEGVYICEFATFPTGNRESQLNLTVMAKPTNWIEGTQAVLRAKKGQDDKVLVATCTSANGKPPSVVSWETRLKGEAEYQEIRNPNGTVTVISRYRLVPSREAHQQSLACIVNYHMDRFKESLTLNVQYEPEVTIEGFDGNWYLQRMDVKLTCKADANPPATEYHWTTLNGSLPKGVEAQNRTLFFKGPINYSLAGTYICEATNPIGTRSGQVEVNITEFPYTPSPPEHGRRAGPVPTAIIGGVAGSILLVLIVVGGIVVALRRRRHTFKGDYSTKKHVYGNGYSKAGIPQHHPPMAQNLQYPDDSDDEKKAGPLGGSSYEEEEEEEEGGGGGERKVGGPHPKYDEDAKRPYFTVDEAEARQDGYGDRTLGYQYDPEQLDLAENMVSQNDGSFISKKEWYV",co-IP of endogenous proteins (in words),[3],confirmed an interaction between the endogenous proteins
Biotin-AENMVSQNDGSFISKKEWYV-OH (SMILES CC[C@H](C)[C@H](NC(=O)[C@H](Cc1ccccc1)NC(=O)[C@H](CO)NC(=O)CNC(=O)[C@H](CC(=O)O)NC(=O)[C@H](CC(N)=O)NC(=O)[C@H](CCC(N)=O)NC(=O)[C@H](CO)NC(=O)[C@@H](NC(=O)[C@H](CCSC)NC(=O)[C@H](CC(N)=O)NC(=O)[C@H](CCC(=O)O)NC(=O)[C@H](C)NC(=O)CCCC[C@@H]1SC[C@@H]2NC(=O)N[C@@H]21)C(C)C)C(=O)N[C@@H](CO)C(=O)N[C@@H](CCCCN)C(=O)N[C@@H](CCCCN)C(=O)N[C@@H](CCC(=O)O)C(=O)N[C@@H](Cc1c[nH]c2ccccc12)C(=O)N[C@@H](Cc1ccc(O)cc1)C(=O)N[C@H](C(=O)O)C(C)C) [N-terminal biotinylated nectin-1 C-terminal peptide],Kd,[4],14 µM
"syntenin: small adaptor protein with PDZ1-2 tandem (protein, left off: GAL4AD, end not stated, kept) MSLYPSLEDLKVDKVIQAQTAFSANPANPAILSEASAPIPHDGNLYPRLYPELSQYMGLSLNEEEIRANVAVVSGAPLQGQLVARPSSINYMVAPVTGNDVGIRRAEIKQGIREVILCKDQDGKIGLRLKSIDNGIFVQLVQANSPASLVGLRFGDQVLQINGENCAGWSSDKAHKVLKQAFGEKITMTIRDRPFERTITMHKDSTGHVGFIFKNGKITSIVKDSSAARNGLLTEHNICEINGQNVIGLKDSQIADILSTSGTVVTITIMPAFIFEHIIKRMAPSIMKSLMDHTIPEV",colocalization (in words),[5],colocalizes with nectin‐1 at the sites of cell–cell contacts
same,Y2H preference (in words),[6],preferred nectin‐1 binder; also recorded: favored ligand of the C‐terminus of nectin‐1
